Measurements: ChEMBL document CHEMBL4414673, “The DESIGNER Approach Helps Decipher the Hypoglycemic Bioactive Principles of Artemisia dracunculus (Russian Tarragon)” (J Nat Prod, 2019)
Calls of active or inactive are those of the source. The rule behind the calls is not given here.

Legend:
Mus musculus [1] = test: Effect on insulin signalling in high fat diet-induced obese C57BL/6J mouse assessed as effect on AKT phosphorylation at threonine 308 residue expression in adipose tissue at 100 to 300 mg/kg administered via gavage for 2 weeks and measured after 6 hrs post dose by Western blot analysis; format: functional, organism-based
How it was run: (§1)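 Male C57BL/6J mice, singly housed, were fed a 60% kcal fat diet from 4 weeks of age for 16 weeks and acclimated to gavage for 2 weeks. They got one gavage dose of 100 or 300 mg/kg in Labrasol vehicle and were euthanized at 6 h. Muscle, liver or gonadal fat was lysed in HEPES/Igepal buffer, and 50 μg protein was immunoblotted with chemiluminescent detection.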

Mus musculus [2] = test: Effect on insulin signalling in high fat diet-induced C57BL/6J mouse assessed as AKT phosphorylation at Ser […] residue in adipose tissue at 100 to 300 mg/kg administered via gavage for 2 weeks and measured after 6 hrs post dose by Western blot analysis; format: functional, organism-based; how it was run: as §1
Mus musculus [3] = test: Hypoglycemic activity in high fat diet-induced obese C57BL/6J mouse assessed as increase in C-peptide level at 100 to 300 mg/kg […] and measured after 6 hrs post dose; format: functional, organism-based
How it was run: (§2)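 Diet-induced obese male C57BL/6J mice were given one gavage dose (100 or 300 mg/kg, Labrasol vehicle). Fasting plasma insulin and C-peptide (ng/mL) were measured by ELISA 6 h after dosing, as mean ± SD versus vehicle.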

C2C12 = test: Activation of insulin signalling in palmitate-induced insulin resistant mouse C2C12 cells assessed as increase in glycogen level at 10 ug/ml; format: functional, cell-based
How it was run: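 Palmitate-treated, insulin-resistant C2C12 myotubes (differentiated in 2% horse serum, low-glucose DMEM) were treated at 10 μg/mL and exposed to insulin for 10 min before harvest. Glycogen was measured with a kit assay and expressed as ng released glucose/μg protein.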

Mus musculus [4] = test: Effect on insulin signalling in high fat diet-induced C57BL/6J mouse assessed as AKT phosphorylation at Ser […] residue in liver at 100 to 300 mg/kg administered via gavage for 2 weeks and measured after 6 hrs post dose by Western blot analysis; format: functional, organism-based; how it was run: as §1
Mus musculus [5] = test: Effect on insulin signalling in high fat diet-induced obese C57BL/6J mouse assessed as increase in IR-beta phosphorylation at tyrosine 1150 residue at 100 to 300 mg/kg administered via gavage for 2 weeks and measured after 6 hrs post dose by Western blot analysis; format: functional, organism-based; how it was run: as §1
[6] = target: RAC-alpha serine/threonine-protein kinase (Mus musculus) (UniProt P31750); test: Activation of insulin signalling in palmitate-induced insulin resistant mouse C2C12 cells assessed as upregulation of AKT phosphorylation at threonine 308 and Ser273 residue at 10 ug/ml by Western blot analysis; format: cell-based
How it was run: (§3)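 C2C12 myoblasts were grown in high-glucose (25 mM) DMEM with 10% FBS and differentiated with 2% horse serum, then switched to low-glucose (5 mM) medium. Insulin resistance was induced with palmitate. Myotubes were treated at 10 μg/mL, exposed to insulin for 10 min and harvested. Total and phosphorylated signaling proteins were analysed by Western blot.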

[7] = target: Glycogen synthase kinase-3 alpha/beta (Mus musculus) (UniProt Q9WV60+Q2NL51); test: Activation of insulin signalling in palmitate-induced insulin resistant mouse C2C12 cells assessed as increase GSK-3 alpha/beta phosphorylation at 10 ug/ml by Western blot analysis; format: cell-based; how it was run: as §3
Mus musculus [8] = test: Hypoglycemic activity in high fat diet-induced obese C57BL/6J mouse assessed as reduction in blood glucose level at 100 to 300 mg/kg […] and measured after 6 hrs post dose; format: functional, organism-based
How it was run: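 Obese male C57BL/6J mice (60% kcal fat diet for 16 weeks, gavage-acclimated for 2 weeks) received one oral gavage dose of 100 or 300 mg/kg in Labrasol. Fasting whole-blood glucose was read by glucometer at baseline and hourly. Results are given as mg/dL and % change from baseline at 6 h, mean ± SD versus vehicle.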

Mus musculus [9] = test: Effect on insulin signalling in high fat diet-induced obese C57BL/6J mouse assessed as effect on AKT phosphorylation at threonine 308 residue expression in liver at 100 to 300 mg/kg administered via gavage for 2 weeks and measured after 6 hrs post dose by Western blot analysis; format: functional, organism-based; how it was run: as §1
Mus musculus [10] = test: Effect on insulin signalling in high fat diet-induced obese C57BL/6J mouse assessed as increase in AKT phosphorylation at serine […] residue in skeletal muscle at 100 to 300 mg/kg administered via gavage for 2 weeks and measured after 6 hrs post dose by Western blot analysis; format: functional, organism-based; how it was run: as §1
Mus musculus [11] = test: Hypoglycemic activity in high fat diet-induced obese C57BL/6J mouse assessed as increase in insulin level at 300 mg/kg administered via gavage […] and measured after 6 hrs post dose; format: functional, organism-based; how it was run: as §2
Mus musculus [12] = test: Effect on insulin signalling in high fat diet-induced obese C57BL/6J mouse assessed as increase in PI3K-P85 expression in skeletal muscle at 100 mg/kg administered via gavage for 2 weeks and measured after 6 hrs post dose by Western blot analysis; format: functional, organism-based; how it was run: as §1
Mus musculus [13] = test: Effect on total IRbeta expression in high fat diet-induced obese C57BL/6J mouse skeletal muscle at 100 to 300 mg/kg administered via gavage for 2 weeks and measured after 6 hrs post dose by Western blot analysis; format: organism-based; conditions: in vivo, po; how it was run: as §1
[14] = Toxicity in high fat diet-induced C57BL/6J mouse assessed as upregulation of total AKT expression in adipose tissue at 300 mg/kg administered via gavage for 2 weeks and measured after 6 hrs post dose by Western blot analysis; format: organism-based; conditions: in vivo, po; how it was run: as §1
[15] = Toxicity in high fat diet-induced obese C57BL/6J mouse assessed as effect on body weight at 100 to 300 mg/kg administered via gavage for 2 weeks and measured after 6 hrs post dose; format: organism-based; conditions: in vivo, po
How it was run: (§4)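 Male C57BL/6J mice on a 60% kcal fat diet from 4 weeks of age were weighed weekly. Body weights at 20 weeks of age are reported for mice randomized to the gavage treatment groups, as mean ± SD versus vehicle.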

[16] = Toxicity in high fat diet-induced obese C57BL/6J mouse assessed as effect on body weight at 300 mg/kg administered via gavage for 2 weeks and measured after 6 hrs post does; format: organism-based; conditions: in vivo, po; how it was run: as §4

Chain of RAC-alpha serine/threonine-protein kinase (Mus musculus) (P31750 whole entry): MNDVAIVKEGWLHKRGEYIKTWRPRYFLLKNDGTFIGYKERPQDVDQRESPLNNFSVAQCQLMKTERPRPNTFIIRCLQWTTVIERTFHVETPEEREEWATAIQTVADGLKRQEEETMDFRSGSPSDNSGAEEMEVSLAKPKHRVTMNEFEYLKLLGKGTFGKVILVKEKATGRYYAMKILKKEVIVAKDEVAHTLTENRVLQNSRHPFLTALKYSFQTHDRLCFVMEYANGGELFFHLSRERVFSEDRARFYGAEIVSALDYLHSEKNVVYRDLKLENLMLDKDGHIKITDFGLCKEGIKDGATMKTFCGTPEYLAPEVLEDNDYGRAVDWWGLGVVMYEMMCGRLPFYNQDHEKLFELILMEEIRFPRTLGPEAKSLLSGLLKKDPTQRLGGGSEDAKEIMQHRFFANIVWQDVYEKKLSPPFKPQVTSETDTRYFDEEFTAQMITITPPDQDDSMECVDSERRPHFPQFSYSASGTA
Chain of Glycogen synthase kinase-3 alpha/beta (Mus musculus) (Q2NL51 whole entry, looked up): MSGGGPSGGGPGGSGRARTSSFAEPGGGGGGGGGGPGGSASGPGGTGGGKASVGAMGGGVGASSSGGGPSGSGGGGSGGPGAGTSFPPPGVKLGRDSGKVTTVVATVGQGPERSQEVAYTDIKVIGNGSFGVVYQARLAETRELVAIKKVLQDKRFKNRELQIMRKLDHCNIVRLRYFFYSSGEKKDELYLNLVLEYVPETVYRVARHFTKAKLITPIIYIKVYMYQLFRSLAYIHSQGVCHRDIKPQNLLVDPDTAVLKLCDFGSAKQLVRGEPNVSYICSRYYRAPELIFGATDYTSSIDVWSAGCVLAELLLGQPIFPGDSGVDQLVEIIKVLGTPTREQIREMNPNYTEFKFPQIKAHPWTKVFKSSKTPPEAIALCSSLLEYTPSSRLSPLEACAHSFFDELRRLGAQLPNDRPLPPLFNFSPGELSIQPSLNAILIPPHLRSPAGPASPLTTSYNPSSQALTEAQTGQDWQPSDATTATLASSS
Chain of Glycogen synthase kinase-3 alpha/beta (Mus musculus) (Q9WV60 whole entry, looked up): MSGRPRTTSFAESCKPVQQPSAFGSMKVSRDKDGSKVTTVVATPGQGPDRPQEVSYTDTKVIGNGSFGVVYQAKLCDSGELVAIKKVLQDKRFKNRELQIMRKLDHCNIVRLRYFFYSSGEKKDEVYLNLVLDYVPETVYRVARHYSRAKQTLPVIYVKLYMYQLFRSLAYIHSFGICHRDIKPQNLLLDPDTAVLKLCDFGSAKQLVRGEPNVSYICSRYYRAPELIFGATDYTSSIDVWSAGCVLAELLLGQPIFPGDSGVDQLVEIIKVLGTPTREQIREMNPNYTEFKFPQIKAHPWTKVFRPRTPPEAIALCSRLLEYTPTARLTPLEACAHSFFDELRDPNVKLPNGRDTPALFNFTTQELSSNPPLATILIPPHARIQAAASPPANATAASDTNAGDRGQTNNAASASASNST

Structure (SMILES) | Activity (Mus musculus [1]) | Activity (Mus musculus [2]) | Activity (Mus musculus [3]) | Activity (C2C12) | Activity (Mus musculus [4]) | Activity (Mus musculus [5]) | Activity [6] | Activity [7] | Activity (Mus musculus [8]) | Activity (Mus musculus [9]) | Activity (Mus musculus [10]) | Activity (Mus musculus [11]) | Activity (Mus musculus [12]) | Activity (Mus musculus [13]) | Activity [14] | Activity [15] | Activity [16]
COc1ccc(CCC(=O)c2ccc(O)cc2O)cc1 | inactive | inactive | Active | Active | Active | inactive | Active | Active | Active | inactive | Active | Active | Active | Non-Toxic | Toxic | Non-Toxic | 
CN(C)C(=N)N=C(N)N [METFORMIN] |  |  |  |  |  |  |  |  |  |  |  |  |  |  |  |  | Non-Toxic
